In ChEMBL document CHEMBL1131622, “(+/-)-trans-2-[3-methoxy-4-(4-chlorophenylthioethoxy)-5-(N-methyl-N- hydroxyureidyl)methylphenyl]-5-(3,4, 5-trimethoxyphenyl)tetrahydrofuran (CMI-392), a potent dual 5-lipoxygenase inhibitor and platelet-activating factor receptor antagonist” (J Med Chem, 1998):
pIC50: −log10 of the molar value. Several values for one entry are separate records, joined by “and”; a condition that tells them apart may be missing. Equal entries are not always repeated.

Assays:
[1] = target: T1, Polyunsaturated fatty acid 5-lipoxygenase (Rattus norvegicus, UniProt P12527); assay: Inhibition of 5-lipoxygenase mediated conversion of [14C]arachidonic acid to leukotrienes in RBL-2H3 cells; type: cell-based
T1 sequence (P12527 whole entry): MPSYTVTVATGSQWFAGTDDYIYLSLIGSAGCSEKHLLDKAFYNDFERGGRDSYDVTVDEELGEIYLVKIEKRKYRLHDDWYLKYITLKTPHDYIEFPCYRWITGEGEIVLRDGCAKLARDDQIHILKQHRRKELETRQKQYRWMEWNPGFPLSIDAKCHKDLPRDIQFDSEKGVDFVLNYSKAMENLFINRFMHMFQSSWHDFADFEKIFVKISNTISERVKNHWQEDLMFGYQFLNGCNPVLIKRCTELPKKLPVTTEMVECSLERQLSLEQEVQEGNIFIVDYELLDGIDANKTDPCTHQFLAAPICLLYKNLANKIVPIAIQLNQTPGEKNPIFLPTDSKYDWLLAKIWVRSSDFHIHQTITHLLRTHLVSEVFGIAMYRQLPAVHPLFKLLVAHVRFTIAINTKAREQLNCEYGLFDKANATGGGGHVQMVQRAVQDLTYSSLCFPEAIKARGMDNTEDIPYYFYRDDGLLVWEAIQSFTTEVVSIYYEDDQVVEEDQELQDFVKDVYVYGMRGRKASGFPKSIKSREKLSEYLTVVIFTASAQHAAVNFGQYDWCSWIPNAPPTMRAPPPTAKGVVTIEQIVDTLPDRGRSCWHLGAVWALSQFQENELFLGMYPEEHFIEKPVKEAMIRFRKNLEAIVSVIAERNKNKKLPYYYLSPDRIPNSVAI
Outline: (§1)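 Lysate plus compound (DMSO) in buffer with 0.1 M NaCl, 0.7 mM CaCl2, 20 min room temperature, then [14C]AA substrate mix 5 min 37 °C. Products extracted, resolved by silica TLC, autoradiography/densitometry; IC50 by regression.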

Mus musculus [2] = assay: In vivo inhibition against arachidonic acid induced ear Edema in mice at a concentration of 3 mg/kg; type: functional
Outline: (§2)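 Compound given iv at 3 mg/kg in 0.5% DMSO saline 15 min before topical arachidonic acid (0.5 mg in acetone/pyridine/water 97:2:1) on both ears of mice. Sacrifice at 1 h; 7-mm ear punches weighed, edema as mean wet weight.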

[3] = target: Platelet-activating factor receptor (Homo sapiens, UniProt P25105); assay: Displacement of [3H]PAF from PAF receptor of human platelet membranes
Mus musculus [4] = assay: In vivo inhibition against PAF induced hemoconcentration in mice at a concentration of 3 mg/kg; type: functional
Outline: (§3)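 Mice given compound iv at 3 mg/kg in 0.5% DMSO saline, then PAF (10 μg, in 0.25% BSA/saline) iv by tail vein 15 min later. Tail blood taken 15 min after PAF for hematocrit; percent inhibition relative to vehicle control.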

Homo sapiens [5] = organism: Homo sapiens; assay: (§4) Compound was evaluated for inhibiting production of LTB4 in calcium Ionophore (A23187) activated human whole blood.; type: functional
Outline: (§5)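 Heparinized human whole blood (1 mL) preincubated with compound in DMSO 15 min at 37 °C, then stimulated with A23187 (50 μM final) 30 min at 37 °C; plasma LTB4 measured by EIA. IC50 by regression; percent inhibition also reported at 3 μM.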

Homo sapiens [6] = organism: Homo sapiens; assay: as §4; type: functional; parameters: concentration or dose not given beside the values; outline: as §5
[7] = target: T1, Polyunsaturated fatty acid 5-lipoxygenase; assay: 5-lipoxygenase inhibitory activity determined by measuring the conversion of [14C]arachidonic acid to leukotrienes in RBL-2H3 cell using thin-layer chromatography.; type: cell-based; outline: as §1
[8] = In vivo activity against platelet activating factor (PAF)-induced hemoconcentration in mouse.; type: functional; outline: as §3
[9] = Half-life was determined; type: ADME; details: human
Mus musculus [10] = assay: (§6) In vivo activity against acute TPA-induced ear edema in mouse.; type: functional
Outline: (§7)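 Mice, 8 per group, TPA in acetone (10 μL) applied topically to both ear surfaces with or without drug. Sacrifice at 6 h; punch biopsies weighed, MPO measured spectrophotometrically in homogenized tissue, histology also done; compared with maximal control.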

Mus musculus [11] = assay: as §6; type: functional; outline: as §7; remark: listed apart in the source
Homo sapiens [12] = organism: Homo sapiens; assay: In vitro inhibition of LTB4 production in human whole blood; type: functional; outline: as §5
Mus musculus [13] = assay: In vivo activity against arachidonic acid induced ear edema in mouse.; type: functional; outline: as §2
Mus musculus [14] = assay: In vivo activity against chronic TPA-induced ear edema in mouse.; type: functional
Outline: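 Mice, 8 per group, TPA in acetone (10 μL) applied topically to both ears once a day every 2 days for 10 days. Drug applied topically twice daily over the last 3 days. Punch biopsies weighed; MPO measured spectrophotometrically; histology also done.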

Platelet-activating factor receptor, sequence (P25105 whole entry): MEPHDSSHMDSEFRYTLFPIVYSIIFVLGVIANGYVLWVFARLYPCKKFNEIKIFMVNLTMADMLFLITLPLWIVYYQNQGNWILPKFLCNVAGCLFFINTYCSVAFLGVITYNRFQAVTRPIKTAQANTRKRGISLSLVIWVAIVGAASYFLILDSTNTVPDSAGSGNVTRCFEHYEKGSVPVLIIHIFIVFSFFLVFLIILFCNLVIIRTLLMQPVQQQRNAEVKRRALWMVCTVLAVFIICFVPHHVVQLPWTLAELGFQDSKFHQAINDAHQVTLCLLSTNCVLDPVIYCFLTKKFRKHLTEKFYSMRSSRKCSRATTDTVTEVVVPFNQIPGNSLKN

| SMILES | pIC50 [1] | inhibition in vivo at 3 mg/kg (Mus musculus [2]) [%] | pIC50 [3] | inhibition in vivo at 3 mg/kg (Mus musculus [4]) [%] | pIC50 (Homo sapiens [5]) | Inhibition (Homo sapiens [6]) [%] | other results |
| --- | --- | --- | --- | --- | --- | --- | --- |
| CCCCN(O)C(=O)Nc1cc([C@@H]2CC[C@@H](c3cc(OC)c(OC)c(OC)c3)O2)cc(OC)c1OCCS(=O)(=O)c1c(F)c(F)cc(F)c1F (racemic) | 6.28 | 12 | 6.55 | 50 |  |  |  |
| CCCCN(O)C(=O)Nc1cc([C@@H]2CC[C@@H](c3cc(OC)c(OC)c(OC)c3)O2)cc(OC)c1OCCC |  |  |  |  | 5.46 |  |  |
| CCCCN(O)C(=O)Nc1cc([C@@H]2CC[C@@H](c3cc(OC)c(OC)c(OC)c3)O2)cc(OC)c1OCCSc1ccc(OC)cc1 (racemic) | 7.15 | 3 | 7.41 | 24 |  | 32 |  |
| CCCCN(O)C(=O)Nc1cc([C@@H]2CC[C@@H](c3cc(OC)c(OC)c(OC)c3)O2)cc(OC)c1OCCS(=O)(=O)c1ccc(Br)cc1 (racemic) |  | 35 | 7.42 | 29 |  | 72 |  |
| CCCCN(O)C(=O)Nc1cc([C@@H]2CC[C@@H](c3cc(OC)c(OC)c(OC)c3)O2)cc(OC)c1OCCSc1cccc(Br)c1 (racemic) | 7.37 | 40 | 7.66 | 28 | 5.12 |  |  |
| CCCCN(O)C(=O)NCc1cc([C@@H]2CC[C@@H](c3cc(OC)c(OC)c(OC)c3)O2)cc(OC)c1OCCSc1ccc(Cl)cc1 (racemic) |  |  | 6.78 |  |  | 26 |  |
| CCCCN(O)C(=O)Nc1cc([C@@H]2CC[C@@H](c3cc(OC)c(OC)c(OC)c3)O2)cc(OC)c1OCCSc1ccccc1Br (racemic) | 7.48 | 26 | 7.64 | 34 |  | 48 |  |
| CCCCN(O)C(=O)Nc1cc([C@@H]2CC[C@@H](c3cc(OC)c(OC)c(OC)c3)O2)cc(OC)c1OCCSc1ccc(Cl)cc1 (racemic) |  | 39 | 7.70 | 43 | 5.19 |  | pIC50 [7]: 7.24 |
| COc1cc([C@@H]2CC[C@@H](c3cc(OC)c(OC)c(OC)c3)O2)cc(CNC(=O)N(C)O)c1OCCSc1ccc(Cl)cc1 (racemic) | 7.00 | 46 | 8.00 | 56 | 5.11 |  | ED50 [8]: 2.2 mg/kg; half-life [9]: 30 min; ED50 (Mus musculus [10]): 299 ug ear-1; ED50 (Mus musculus [11]): 269 ug ear-1; pIC50 (Homo sapiens [12]): 5.11; ED50 (Mus musculus [13]): 1.8 mg/kg; ED50 (Mus musculus [14]): 552 ug ear-1 and 580 ug ear-1 |
| CCCCN(O)C(=O)Nc1cc([C@@H]2CC[C@@H](c3cc(OC)c(OC)c(OC)c3)O2)cc(OC)c1OCCSc1ccc(Cl)c(Cl)c1 (racemic) | 7.77 | 26 | 7.35 | 26 |  | 61 |  |
| CC(C#Cc1ccc(Oc2ccc(F)cc2)o1)N(O)C(N)=O (stereo not drawn) | 6.53 |  |  |  | 7.00 |  |  |
| CC(c1cc2ccccc2s1)N(O)C(N)=O (stereo not drawn) [ZILEUTON] |  |  |  |  |  | 1 |  |
| CCCCN(O)C(=O)Nc1cc([C@@H]2CC[C@@H](c3cc(OC)c(OC)c(OC)c3)O2)cc(OC)c1OCCSc1c(F)c(F)cc(F)c1F (racemic) | 6.93 | 30 | 8.70 | 59 |  | 3 |  |
| CCCCN(O)C(=O)Nc1cc([C@@H]2CC[C@@H](c3cc(OC)c(OC)c(OC)c3)O2)cc(OC)c1OCCSc1ccc(Br)cc1 (racemic) | 7.72 |  | 7.68 |  | 5.92 |  |  |
| CCCCN(O)C(=O)Nc1cc([C@@H]2CC[C@@H](c3cc(OC)c(OC)c(OC)c3)O2)cc(OC)c1OCCS(=O)(=O)c1ccccc1Br (racemic) | 6.79 |  | 7.60 | 60 |  | 19 |  |
